Reference: ChEMBL document CHEMBL1139231 (J Med Chem, 2007)
Active and inactive are the calls of the source. No cut-off for these calls is given here.

Key:
[1] = target: T1, Sodium-dependent dopamine transporter (Homo sapiens, UniProt Q01959); assay: Inhibition of [3H]DA uptake at human DAT expressing HEK293 cells; format: cell-based
Outline: (§1)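 Intact HEK293 cells stably expressing human SERT or DAT, scraped and triturated, preincubated with drug 10 min at 25 °C in Krebs-HEPES pH 7.4; [3H]5-HT or [3H]DA (20 nM final) added for 10 min; filtration, scintillation counting. Nonspecific: 5 µM imipramine (SERT) or 5 µM mazindol (DAT). Triplicate points, ≥3 experiments.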

[2] = target: T2, Sodium-dependent noradrenaline transporter (Homo sapiens, UniProt P23975); assay: Inhibition of [3H]NE uptake into human NET expressing HEK293 cells; format: cell-based
T2 sequence (P23975 whole entry): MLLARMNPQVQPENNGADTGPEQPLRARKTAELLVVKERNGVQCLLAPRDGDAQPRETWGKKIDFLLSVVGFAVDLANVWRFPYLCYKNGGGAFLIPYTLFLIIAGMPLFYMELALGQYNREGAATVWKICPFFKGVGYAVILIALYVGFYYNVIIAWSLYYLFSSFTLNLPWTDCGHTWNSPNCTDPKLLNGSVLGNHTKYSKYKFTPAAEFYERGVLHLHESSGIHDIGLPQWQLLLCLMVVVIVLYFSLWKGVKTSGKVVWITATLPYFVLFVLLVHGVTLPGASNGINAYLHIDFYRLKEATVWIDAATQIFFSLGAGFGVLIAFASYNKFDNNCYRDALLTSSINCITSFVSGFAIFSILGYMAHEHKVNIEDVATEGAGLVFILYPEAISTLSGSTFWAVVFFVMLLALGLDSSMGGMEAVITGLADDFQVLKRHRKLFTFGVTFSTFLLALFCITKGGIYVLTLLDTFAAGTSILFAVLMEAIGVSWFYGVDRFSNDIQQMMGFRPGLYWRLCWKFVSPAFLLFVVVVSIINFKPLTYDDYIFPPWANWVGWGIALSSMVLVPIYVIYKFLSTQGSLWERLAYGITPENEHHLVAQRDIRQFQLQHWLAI

[3] = target: T1, Sodium-dependent dopamine transporter; assay: Displacement of [125I]RTI-55 from human DAT expressing HEK293 cells; format: cell-based
[4] = target: T3, Sodium-dependent serotonin transporter (Homo sapiens, UniProt P31645); assay: Inhibition of [3H]5-HT uptake into human SERT expressing HEK293 cells; format: cell-based; outline: as §1
T3 sequence (P31645 whole entry): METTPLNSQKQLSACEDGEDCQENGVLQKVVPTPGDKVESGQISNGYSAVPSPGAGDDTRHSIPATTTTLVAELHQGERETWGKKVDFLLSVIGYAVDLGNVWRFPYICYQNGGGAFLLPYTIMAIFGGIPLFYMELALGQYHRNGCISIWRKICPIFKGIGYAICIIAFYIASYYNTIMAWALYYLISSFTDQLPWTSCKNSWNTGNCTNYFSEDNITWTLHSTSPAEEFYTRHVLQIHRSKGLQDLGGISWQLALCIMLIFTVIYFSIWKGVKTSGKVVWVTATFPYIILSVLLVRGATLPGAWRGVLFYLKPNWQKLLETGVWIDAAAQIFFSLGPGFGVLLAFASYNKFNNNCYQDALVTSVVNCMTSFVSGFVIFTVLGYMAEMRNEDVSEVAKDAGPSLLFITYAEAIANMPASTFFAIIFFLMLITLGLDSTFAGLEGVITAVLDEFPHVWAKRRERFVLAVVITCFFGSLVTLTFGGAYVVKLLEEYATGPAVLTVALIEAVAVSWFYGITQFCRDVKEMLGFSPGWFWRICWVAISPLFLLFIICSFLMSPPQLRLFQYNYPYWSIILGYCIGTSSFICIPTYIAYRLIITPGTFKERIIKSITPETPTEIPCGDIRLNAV

[5] = target: T2, Sodium-dependent noradrenaline transporter; assay: Displacement of [125I]RTI-55 from human NET expressing HEK293 cells; format: cell-based
[6] = target: T3, Sodium-dependent serotonin transporter; assay: Displacement of [125I]RTI-55 from human SERT expressing HEK293 cells; format: cell-based
Outline: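 Membranes from HEK293 cells stably expressing human DAT or SERT (lysed in hypotonic HEPES/EDTA, pelleted, resuspended in 0.32 M sucrose) preincubated with drug 10 min at rt, then [125I]RTI-55 added; 90 min rt in dark; filtration, scintillation counting. Krebs-HEPES buffer pH 7.4. Nonspecific: 5 µM mazindol (DAT) or 5 µM imipramine (SERT). Duplicate points, ≥3 experiments.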

Mus musculus = assay: Effect on locomotor activity in Swiss-Webster mouse at 30 mg/kg; format: functional, organism-based; set-up: dose 30 mg/kg
Outline: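 Nonhabituated male Swiss-Webster mice (Hsd:ND4, 2-3 months), groups of eight, dosed ip (vehicle deionized water) immediately before testing; horizontal photobeam interruptions counted per 10 min over 8 h, one mouse per chamber, starting 2 h after lights on; compared with vehicle, p < 0.05.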

T1 sequence (Q01959 whole entry): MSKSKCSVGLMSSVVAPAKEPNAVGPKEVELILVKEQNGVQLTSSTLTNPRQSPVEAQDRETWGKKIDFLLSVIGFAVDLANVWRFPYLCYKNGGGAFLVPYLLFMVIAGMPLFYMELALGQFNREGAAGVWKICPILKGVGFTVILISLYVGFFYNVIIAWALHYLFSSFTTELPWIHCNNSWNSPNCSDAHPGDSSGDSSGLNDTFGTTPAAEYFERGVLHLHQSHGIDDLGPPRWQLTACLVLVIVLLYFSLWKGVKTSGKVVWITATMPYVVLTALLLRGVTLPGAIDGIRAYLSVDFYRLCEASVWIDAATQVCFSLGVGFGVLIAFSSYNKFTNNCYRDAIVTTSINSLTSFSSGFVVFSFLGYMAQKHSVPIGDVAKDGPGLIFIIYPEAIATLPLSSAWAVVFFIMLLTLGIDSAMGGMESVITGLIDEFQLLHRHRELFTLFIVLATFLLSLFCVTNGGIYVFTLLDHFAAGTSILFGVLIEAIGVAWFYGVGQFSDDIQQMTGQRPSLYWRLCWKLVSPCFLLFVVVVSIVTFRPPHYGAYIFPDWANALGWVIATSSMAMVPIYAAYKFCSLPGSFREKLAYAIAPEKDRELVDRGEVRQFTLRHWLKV

Compound	IC50 [1]	IC50 [2]	Ki [3]	IC50 [4]	Ki [5]	Ki [6]	Activity (Mus musculus)
CC(C)CC(c1ccc(C(C)C)cc1)C1CCCCN1 (stereo not given)	> 9.1 µM	> 8.7 µM	> 6.5 µM	–	–	–	–
CCCC(c1ccc(Cl)cc1)C1CCCCN1 (stereo not given)	0.0074 µM	0.05 µM	0.011 µM	2.9 µM	0.2 µM	2.7 µM	–
CC(C)C(c1ccc(Cl)cc1)C1CCCCN1 (stereo not given)	–	–	–	–	> 10000 µM	> 10000 µM	–
Clc1ccc(C(CCc2ccccc2)C2CCCCN2)cc1 (stereo not given)	–	–	–	0.21 µM	–	1.8 µM	–
CC(=O)C(c1ccccc1)C1CCCCN1 (stereo not given)	0.19 µM	0.22 µM	0.37 µM	> 9.7 µM	2.7 µM	7.8 µM	–
Clc1ccc(C(Cc2ccccc2)C2CCCCN2)cc1 (stereo not given)	–	> 8.8 µM	–	–	–	–	–
CC(C)(C)CC(c1ccc(Cl)cc1)C1CCCCN1 (stereo not given)	–	–	–	> 8.3 µM	> 5.5 µM	–	–
CCC(c1ccc(Cl)cc1)C1CCCCN1 (stereo not given)	2.8 µM	1.3 µM	1.8 µM	4.1 µM	> 9.2 µM	4.2 µM	–
CC(C)CC(c1ccc(Cl)c(Cl)c1)C1CCCCN1C (stereo not given)	–	0.028 µM	–	–	–	–	–
COc1cccc(C(CC(C)C)C2CCCCN2)c1 (stereo in doubt; form 1)	0.035 µM	0.33 µM	0.022 µM	2.7 µM	3.8 µM	4.2 µM	–
COc1ccc(C(CC(C)C)C2CCCCN2)cc1 (stereo in doubt; form 1)	0.025 µM	0.41 µM	0.052 µM	3.5 µM	3.1 µM	2.8 µM	–
CC(C)CC(c1ccc(Cl)c(Cl)c1)C1CCCCN1 (stereo in doubt; form 1)	0.0055 µM	0.009 µM	0.001 µM	1.1 µM	0.025 µM	1.6 µM	–
COC(=O)C(c1ccc(Cl)cc1)C1CCCCN1 (stereo in doubt; form 1)	–	–	–	> 9.8 µM	–	–	–
CC(c1ccc(Cl)cc1)C1CCCCN1 (stereo in doubt; form 1)	0.022 µM	0.035 µM	0.18 µM	1.9 µM	0.36 µM	4.9 µM	–
CCC(CC)C(c1ccc(Cl)cc1)C1CCCCN1 (stereo in doubt; form 1)	0.24 µM	0.33 µM	0.4 µM	> 9.4 µM	0.97 µM	3.9 µM	–
CC(C)CC(c1cccc(Cl)c1)C1CCCCN1 (stereo in doubt; form 1)	0.0028 µM	0.014 µM	0.0037 µM	2.1 µM	0.023 µM	–	–
CCCC(c1ccc(Cl)c(Cl)c1)C1CCCCN1 (stereo in doubt; form 1)	0.0045 µM	0.0081 µM	0.00097 µM	0.56 µM	0.0039 µM	1.8 µM	–
CCCCCC(c1ccc(Cl)cc1)C1CCCCN1 (stereo in doubt; form 1)	0.045 µM	0.049 µM	0.023 µM	1.5 µM	0.16 µM	2.2 µM	–

Compound	IC50 [1]	IC50 [2]	Ki [3]	IC50 [4]	Ki [5]	Ki [6]	Activity (Mus musculus)
CC(C)CCC(c1ccc(Cl)cc1)C1CCCCN1 (stereo in doubt; form 1)	0.014 µM	0.21 µM	0.0036 µM	7.3 µM	0.83 µM	5 µM	–
CCCCC(c1ccc(Cl)c(Cl)c1)C1CCCCN1 (stereo in doubt; form 1)	0.0057 µM	0.027 µM	0.0023 µM	1.4 µM	0.012 µM	1.3 µM	–
Clc1ccc(C(CCCc2ccccc2)C2CCCCN2)cc1 (stereo in doubt; form 1)	0.29 µM	0.6 µM	0.44 µM	1.6 µM	0.49 µM	0.7 µM	–
CC(C)CC(c1ccc(Cl)cc1)C1CCCCN1 (stereo in doubt; form 1)	–	–	–	–	–	–	Active
COc1cccc(C(CC(C)C)C2CCCCN2)c1 (stereo in doubt; form 2)	0.14 µM	1.4 µM	0.95 µM	2.6 µM	12 µM	3.8 µM	–
COc1ccc(C(CC(C)C)C2CCCCN2)cc1 (stereo in doubt; form 2)	0.4 µM	1.6 µM	0.77 µM	1.2 µM	16 µM	0.95 µM	–
CC(C)CC(c1ccc(Cl)c(Cl)c1)C1CCCCN1 (stereo in doubt; form 2)	0.013 µM	0.019 µM	0.031 µM	0.29 µM	0.12 µM	0.45 µM	–
COC(=O)C(c1ccc(Cl)cc1)C1CCCCN1 (stereo in doubt; form 2)	–	–	–	> 10000 µM	> 6.1 µM	–	–
CC(c1ccc(Cl)cc1)C1CCCCN1 (stereo in doubt; form 2)	1.5 µM	3.2 µM	> 3.9 µM	4.7 µM	> 6.3 µM	> 9.1 µM	–
CCC(CC)C(c1ccc(Cl)cc1)C1CCCCN1 (stereo in doubt; form 2)	1.2 µM	3.8 µM	> 5.7 µM	> 9.6 µM	4.3 µM	4.8 µM	–
CC(C)CC(c1cccc(Cl)c1)C1CCCCN1 (stereo in doubt; form 2)	0.088 µM	0.073 µM	0.14 µM	0.87 µM	0.34 µM	–	–
CCCC(c1ccc(Cl)c(Cl)c1)C1CCCCN1 (stereo in doubt; form 2)	0.088 µM	0.047 µM	0.043 µM	0.18 µM	0.03 µM	0.45 µM	–
CCCCCC(c1ccc(Cl)cc1)C1CCCCN1 (stereo in doubt; form 2)	0.65 µM	0.86 µM	0.87 µM	1.7 µM	1.5 µM	3.6 µM	–
CC(C)CC(c1ccc(Cl)cc1)C1CCCCN1 (stereo in doubt; form 2)	0.38 µM	0.75 µM	0.17 µM	–	4.5 µM	–	–
CC(C)CCC(c1ccc(Cl)cc1)C1CCCCN1 (stereo in doubt; form 2)	0.68 µM	3 µM	0.51 µM	> 8.3 µM	12 µM	6.7 µM	–
CCCCC(c1ccc(Cl)c(Cl)c1)C1CCCCN1 (stereo in doubt; form 2)	0.067 µM	0.063 µM	0.029 µM	0.55 µM	0.031 µM	1.1 µM	–
Clc1ccc(C(CCCc2ccccc2)C2CCCCN2)cc1 (stereo in doubt; form 2)	1.4 µM	1.7 µM	2.9 µM	1.2 µM	1.5 µM	1.5 µM	–
COC(=O)C(c1ccccc1)C1CCCCN1 (stereo not given) [METHYLPHENIDATE]	–	0.061 µM	–	5.1 µM	0.66 µM	–	–
